# FLuc inh counter – firefly luciferase enzyme inhibitors, primary screen, artefact control for luciferase-based inhibitor screens, biochemical, luminescence, ATPLite | Luciferin 4-monooxygenase (Photinus pyralis), P08659 | 10 min | inhibition, % at 10 µM | actives 1.5% (n = 200,000) | AID 1006, 2008;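 active = inhibition above about 50% when tested at 10 µM, limit read from the data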
# Target sequence (P08659 whole entry, looked up): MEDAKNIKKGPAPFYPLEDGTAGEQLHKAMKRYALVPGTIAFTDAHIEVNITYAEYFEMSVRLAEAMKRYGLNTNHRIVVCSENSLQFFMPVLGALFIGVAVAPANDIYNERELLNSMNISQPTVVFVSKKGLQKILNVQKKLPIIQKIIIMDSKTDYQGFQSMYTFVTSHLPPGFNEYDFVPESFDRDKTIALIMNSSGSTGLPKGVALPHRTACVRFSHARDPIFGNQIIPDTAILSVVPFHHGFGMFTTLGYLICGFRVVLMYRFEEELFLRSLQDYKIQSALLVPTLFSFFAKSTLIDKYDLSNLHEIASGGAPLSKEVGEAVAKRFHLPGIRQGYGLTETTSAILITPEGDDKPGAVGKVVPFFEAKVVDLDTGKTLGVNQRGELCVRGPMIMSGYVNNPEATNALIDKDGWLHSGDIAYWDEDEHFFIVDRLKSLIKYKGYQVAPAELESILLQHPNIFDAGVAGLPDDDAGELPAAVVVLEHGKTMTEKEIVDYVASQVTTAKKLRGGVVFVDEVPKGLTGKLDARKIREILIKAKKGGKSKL
# STAT3 activator – IL-6 driven STAT3 reporter potentiators, primary screen, U3A cells, luciferase, luminescence, MLSCN library | IL-6 STAT3-luciferase reporter; 100% = signal with IL-6 EC80 alone | activation (% of control), % at 5.6 µM | actives 0.91% (n = 190,000) | AID 871, 2007;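 active = activation above the screen-wide mean of compound activation plus 3 SD, cut at about 130% in these data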
#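 Detection: reporter luminescence signal / Assay system: STAT1-lacking human U3A cells, STAT3 luciferase reporter / Incubation: compound pre-incubation 1 h before IL-6, then 6 h stimulation at 37 °C / Control set: IL-6-only high control / Read-out: % activation relative to IL-6 control / Probe or stimulus: Interleukin-6, 33 ng/mL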
# STAT3 blocker – IL-6 driven STAT3 reporter inhibitors, primary screen, U3A cells, luciferase, luminescence, MLSCN library | IL-6 STAT3-luciferase reporter; host cell line lacks STAT1 | inhibition, % at 5.5 µM | actives 0.89% (n = 190,000) | AID 862, 2007;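 active = inhibition above the mean inhibition across all screened compounds plus 3 SD, cut at about 44% in these data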
# FLuc stim CS – FLuc activators, initial screening, artefact control for FLuc-dependent activation tests, biochemical, ATPlite luminescence; Luciferin 4-monooxygenase (Photinus pyralis), P08659; ATPlite luciferase biochemical, 10 min; 0 = ATP-free wells, 1 = DMSO control; activation factor at 10 µM; 200,000 tested, under 10 active; AID 1027, 2008;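 active = luciferase activation factor, scaled between plate controls, of at least 2 with compound at 10 µM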
#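 System: cell-free luciferase reagent; medium: PBS as buffer for the ATP substrate; doses: test compounds dosed from 2 mM stocks in 100% DMSO; incubation: 10 min, room temperature; measured by: luminescence from luciferase reaction; read-out: luciferase activation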
# STAT1 activator – STAT1 signaling activators, primary screen, cell-based, HTS, luciferase reporter; NIH 3T3 STAT1-luciferase reporter, IFN-gamma, luminescence; 100% = IFN-gamma alone, no compound; activation (% of control), % at 5.5 µM; actives 2.6% (n = 200,000); AID 932, 2007;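 active = activation above the screen-wide mean activation plus 3 SD, cut at about 130% in these data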
# STAT1 inh – STAT1 signaling inhibitors, primary screen, cell-based, HTS, luciferase reporter | NIH 3T3 STAT1-luciferase reporter, IFN-gamma, luminescence | actives 0.35% (n = 200,000) | inhibition, % at 5.5 µM;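 active = inhibition above a set limit, the mean inhibition across all tested compounds plus 3 SD, cut at about 34% in these data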
# A number is an active result; . = inactive; / = no result given. An excerpt weighted towards active compounds, which were near 4.9% of everything screened.
SMILES,FLuc inh counter,STAT3 activator,STAT3 blocker,FLuc stim CS,STAT1 activator,STAT1 inh
C/C(=N\NC(=O)c1ccccn1)C12CC3CC(CC(C3)C1)C2,.,.,.,.,150,.
COc1ccc(C2CC(c3ccc4ccccc4c3)=NN2C(=O)CNC2CCCCC2)cc1 (stereo not drawn),.,.,.,.,.,.
O=C(NC(=S)Nc1cccnc1)c1cccs1,.,.,.,.,.,.
COCCn1c(-c2ccc(-c3ccc([N+](=O)[O-])cc3Br)o2)nc2c1c(=O)[nH]c(=O)n2CC(C)C,.,.,.,.,.,.
Cc1ccc(/C(N)=N/OC(=O)c2ccc(Cl)cc2Cl)cc1,74.6,.,.,.,140.1,.
CCN(CC)CCn1c(NC(=O)c2ccc(Cl)cc2)nc2ccccc21,.,136,.,.,.,.
COc1ccccc1C(=O)NNC(=S)NC(=O)c1ccco1,.,.,.,.,.,.
CCOc1ccc(C2=Nn3c(nnc3-c3ccccc3OC)SC2)cc1,.,146,.,.,.,.
Cc1ccc(NS(=O)(=O)c2ccc(Cl)c(C(=O)Nc3ccccc3-c3nc4ccccc4[nH]3)c2)cc1C,.,.,.,.,.,.
CCCn1c(SCC(=O)NC(=O)NC(C)(C)C)n[nH]c1=O,.,.,.,.,.,.
Cc1[nH]n(-c2nc(-c3ccccc3F)cc(=O)[nH]2)c(=O)c1CCO,.,.,.,.,.,.
Cc1ccc(Cn2cc(SCC(N)=O)c3ccccc32)cc1,.,.,.,.,.,.
Cc1c(NC(=O)C(C)n2cc([N+](=O)[O-])cn2)c(=O)n(-c2ccccc2)n1C (stereo not drawn),.,.,.,.,.,.
NC(=O)c1c(NC(=O)c2ccccc2)sc2c1CCc1ccccc1-2,.,.,.,.,139.5,.
Cc1ccc(-c2nc(=S)c3c(n2Cc2ccco2)CCCC3)cc1,.,143.0,.,.,.,.
CCc1ccc(S(=O)(=O)/N=C2\C=CC(=O)c3ccccc32)cc1,.,144.8,.,.,.,.
O=C(Sc1cccc2cccnc12)c1ccc(F)cc1,.,.,.,.,173,.
O=c1c2ccccc2nnn1COc1ccc(F)cc1Cl,.,.,.,.,144,.
O=C1CCCC/C1=C/Nc1ccc2c(c1)OCO2,.,.,.,.,141,.
Cc1cccc(NC(=S)NCCC(C)C)c1,.,.,.,.,.,.
CC(C)NC(=O)[C@@H]1C[C@@]1(C)[C@@H](NC(=O)OCc1ccccc1)c1ccccc1,.,.,.,.,.,.
Cc1ccc2nc(-c3ccc(SCC(=O)O)nc3)[nH]c2c1,.,.,.,.,.,.
CCc1nnc(NS(=O)(=O)c2ccc(N=Cc3c(C)[nH]n(-c4ccc(C)c(C)c4)c3=O)cc2)s1,65.6,.,.,.,.,.
CCCCCCNCC1OCc2ccccc2CO1,.,.,.,.,.,.
CCCCNC(=O)c1cc(-c2ccc(OC)cc2)on1,.,.,.,.,.,.
SMILES,FLuc inh counter,STAT3 activator,STAT3 blocker,FLuc stim CS,STAT1 activator,STAT1 inh
N/C(=N\OC(=O)Cc1ccc(-c2ccccc2)cc1)c1ccccn1,.,.,.,.,.,.
Cc1ccc(C(=O)NC2CCc3ccccc3C2=O)cc1 (stereo not drawn),61.9,.,.,.,141.4,.
C=C(C)CNC(=O)CCc1nnc(Cc2cccc(C(F)(F)F)c2)o1,.,.,.,.,140.2,.
CCn1c(-c2ccc(F)cc2)cnc1SCC(=O)N1CCc2ccccc21,.,.,.,.,.,.
CCOC(=O)Cc1cc(=O)n2[nH]c(-c3ccccc3)cc2n1,.,.,.,.,.,.
Cc1cccc(-c2cc3nc(C)cc(C)n3n2)c1,.,.,.,.,150,.
O=C(NC1CC1)c1ccc(-c2nc3ccccc3s2)s1,95.9,.,106.3,.,.,75.0
Cc1ccc(S(=O)(=O)/N=C(/NC(=S)Nc2ccccc2)c2ccccc2)cc1,.,.,.,.,150.4,.
Cc1nc2cc(-c3ccsc3-n3c(C)ccc3C)[nH]n2c(=O)c1Cl,.,.,.,.,.,.
CCOC(=O)C1=NOC(CNc2ncc(C(F)(F)F)cc2Cl)C1 (stereo not drawn),.,.,.,.,.,.
O=C(CC(Nc1ccccc1)C(=O)O)c1ccccc1 (stereo not drawn),78.5,/,/,.,/,/
CC(C)(C)C(=O)Nc1ccccc1C(=O)OCC(=O)c1ccc2c(c1)OCCO2,.,.,.,.,.,.
CN(C)C(=S)N=Nc1[nH]c2ccccc2c1O,.,152,.,.,176,.
CCCN1C(=O)S/C(=C\c2ccc(N3CCOCC3)cc2C)C1=O,.,.,.,.,.,.
C=CCNC(=O)CCc1nnc(C2(c3ccc(Cl)cc3)CCC2)o1,.,.,.,.,140.3,.
CCn1c(-c2ccc(F)cc2)cnc1SCC(=O)N1CCCCC1C (stereo not drawn),.,.,.,.,132.0,.
O=C(N/N=C/c1ccccc1)c1[nH]ncc1Br,70.2,.,.,.,130.2,.
CC(C)c1ccc(NC(=O)c2cccc(Br)c2)cc1,.,.,.,.,140,.
O=C(Nc1ccc(Cl)cc1Cl)NC1CCCC1,.,.,.,.,.,.
COc1ccc(C(=O)Nc2ccc(C)cn2)c(OC)c1,94.9,.,105.2,.,.,82.0
O=C(O)c1ccc(/C=N/N2CCN(Cc3ccccc3)CC2)cc1,.,.,.,.,.,.
CC(C)CCN1CCN(C2CCN(c3ccccc3)CC2)CC1CCO (stereo not drawn),.,.,.,.,.,.
CCc1cc2ccc(C)cc2nc1SCC(=O)Nc1c[nH]c(=O)[nH]c1=O,.,.,.,.,.,.
CCCNC(=O)CSc1nc2ccccc2c(=O)n1CCC,.,.,.,.,.,.
CCOc1ccc(N=Cc2c(C)[nH]n(-c3nc4ccccc4[nH]3)c2=O)cc1,69.5,.,.,.,.,.
Cc1ccc(-c2nc(-c3ccccc3)no2)c(Cl)c1,95,.,101,.,.,69
COc1ccccc1Nc1ncnc2c1cnn2-c1cccc(C)c1,.,.,.,.,.,.
CC(Sc1cnccn1)C(=O)O (stereo not drawn),.,.,.,.,.,.
CC(C)CN(C)C(=O)CCc1nnc(Cc2cccc(C(F)(F)F)c2)o1,.,.,.,.,133.2,.
